The text below walks through data of the M2OR odorant receptor database.

Settings in all cases: stereoisomer not certain
One assay has as its target T1, OR2W3 (Homo sapiens) (UniProt Q7Z3T1).
T1 sequence (whole entry): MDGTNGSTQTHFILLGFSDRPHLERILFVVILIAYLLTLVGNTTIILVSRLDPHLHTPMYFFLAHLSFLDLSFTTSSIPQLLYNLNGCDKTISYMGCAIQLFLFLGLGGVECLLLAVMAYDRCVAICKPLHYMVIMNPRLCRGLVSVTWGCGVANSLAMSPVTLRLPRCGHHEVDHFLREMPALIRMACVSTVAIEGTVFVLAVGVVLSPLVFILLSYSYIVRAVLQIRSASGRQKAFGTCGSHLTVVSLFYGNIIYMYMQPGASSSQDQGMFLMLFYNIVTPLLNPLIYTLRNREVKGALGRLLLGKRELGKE
In short, it runs like this: (§1)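 Whether a receptor–molecule pair is responsive (active) rests on the original authors' judgment that its measured signal was statistically different from baseline. Pairs without that judgment are non-responsive (inactive). Sources used varied assay methods, commonly transient luciferase assays in mammalian cell lines.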

The target in a further assay is T2, OR2W5P (Homo sapiens) (UniProt A6NFC9).
T2 sequence (whole entry): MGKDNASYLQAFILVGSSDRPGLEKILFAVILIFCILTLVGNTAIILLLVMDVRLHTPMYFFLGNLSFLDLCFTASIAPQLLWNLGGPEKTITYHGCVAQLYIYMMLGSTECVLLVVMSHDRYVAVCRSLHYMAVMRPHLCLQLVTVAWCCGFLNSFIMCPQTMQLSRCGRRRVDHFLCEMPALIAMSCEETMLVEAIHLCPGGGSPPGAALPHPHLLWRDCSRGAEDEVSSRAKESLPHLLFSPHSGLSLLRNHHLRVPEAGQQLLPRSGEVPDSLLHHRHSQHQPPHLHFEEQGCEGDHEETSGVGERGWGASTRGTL
Summed up:
as §1

In another assay the target is T3, OR2Y1 (Homo sapiens) (UniProt Q8NGV0).
T3 sequence (whole entry): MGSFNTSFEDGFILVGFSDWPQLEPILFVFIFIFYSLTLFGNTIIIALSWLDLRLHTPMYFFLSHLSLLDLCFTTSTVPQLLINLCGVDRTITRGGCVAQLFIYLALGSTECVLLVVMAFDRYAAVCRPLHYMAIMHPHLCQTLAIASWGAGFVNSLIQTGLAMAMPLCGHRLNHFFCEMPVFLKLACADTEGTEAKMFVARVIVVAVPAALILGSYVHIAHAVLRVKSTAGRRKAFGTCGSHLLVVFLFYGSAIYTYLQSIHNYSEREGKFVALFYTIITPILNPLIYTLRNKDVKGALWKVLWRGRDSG
Summed up: as §1

For another assay, the target named is T4, OR2Z1 (Homo sapiens) (UniProt Q8NG97).
T4 sequence (whole entry): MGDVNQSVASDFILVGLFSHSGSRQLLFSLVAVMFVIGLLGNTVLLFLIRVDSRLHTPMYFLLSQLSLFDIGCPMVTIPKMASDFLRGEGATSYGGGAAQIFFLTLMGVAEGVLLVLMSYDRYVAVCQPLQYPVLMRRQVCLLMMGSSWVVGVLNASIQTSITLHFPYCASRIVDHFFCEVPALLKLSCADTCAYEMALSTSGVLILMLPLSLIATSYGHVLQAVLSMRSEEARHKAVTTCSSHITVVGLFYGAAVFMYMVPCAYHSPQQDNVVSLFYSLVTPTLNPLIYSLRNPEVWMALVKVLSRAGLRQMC
Summed up:
as §1

Another assay has as its target T5, OR3A1 (Homo sapiens) (UniProt P47881).
T5 sequence (whole entry): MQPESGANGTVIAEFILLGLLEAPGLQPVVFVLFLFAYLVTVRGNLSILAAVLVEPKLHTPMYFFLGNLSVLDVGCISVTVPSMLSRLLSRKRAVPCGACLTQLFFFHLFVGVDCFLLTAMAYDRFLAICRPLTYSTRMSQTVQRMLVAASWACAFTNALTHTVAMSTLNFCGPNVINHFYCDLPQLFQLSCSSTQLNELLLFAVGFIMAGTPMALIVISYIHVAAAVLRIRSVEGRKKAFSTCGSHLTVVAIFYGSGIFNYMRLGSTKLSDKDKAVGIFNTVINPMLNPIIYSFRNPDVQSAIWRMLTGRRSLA
In short, it runs like this: as §1

The target in a further assay is T6, OR3A2 (Homo sapiens) (UniProt P47893).
T6 sequence (whole entry): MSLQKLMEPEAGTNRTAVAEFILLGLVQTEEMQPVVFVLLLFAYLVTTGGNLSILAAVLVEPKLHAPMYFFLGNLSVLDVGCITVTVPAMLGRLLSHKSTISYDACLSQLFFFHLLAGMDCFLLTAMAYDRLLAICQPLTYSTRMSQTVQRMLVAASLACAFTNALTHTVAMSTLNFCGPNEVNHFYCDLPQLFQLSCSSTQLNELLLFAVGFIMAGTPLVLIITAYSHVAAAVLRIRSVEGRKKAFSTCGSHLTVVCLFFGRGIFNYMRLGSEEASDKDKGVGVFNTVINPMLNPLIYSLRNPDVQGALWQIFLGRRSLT
In short, it runs like this: as §1

In the next assay the target is T7, OR3A3 (Homo sapiens) (UniProt P47888).
T7 sequence (whole entry): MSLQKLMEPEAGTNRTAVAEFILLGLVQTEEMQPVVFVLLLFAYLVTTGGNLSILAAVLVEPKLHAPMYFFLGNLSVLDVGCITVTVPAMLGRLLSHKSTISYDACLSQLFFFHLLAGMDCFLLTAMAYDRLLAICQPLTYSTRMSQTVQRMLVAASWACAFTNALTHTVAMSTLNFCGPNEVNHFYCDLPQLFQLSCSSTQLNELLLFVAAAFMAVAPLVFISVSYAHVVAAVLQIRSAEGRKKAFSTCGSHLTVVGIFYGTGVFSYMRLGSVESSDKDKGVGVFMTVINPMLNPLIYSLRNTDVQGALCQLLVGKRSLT
In short, it runs like this: as §1

A further assay deals with T8, OR3A4P (Homo sapiens) (UniProt P47883).
T8 sequence (whole entry): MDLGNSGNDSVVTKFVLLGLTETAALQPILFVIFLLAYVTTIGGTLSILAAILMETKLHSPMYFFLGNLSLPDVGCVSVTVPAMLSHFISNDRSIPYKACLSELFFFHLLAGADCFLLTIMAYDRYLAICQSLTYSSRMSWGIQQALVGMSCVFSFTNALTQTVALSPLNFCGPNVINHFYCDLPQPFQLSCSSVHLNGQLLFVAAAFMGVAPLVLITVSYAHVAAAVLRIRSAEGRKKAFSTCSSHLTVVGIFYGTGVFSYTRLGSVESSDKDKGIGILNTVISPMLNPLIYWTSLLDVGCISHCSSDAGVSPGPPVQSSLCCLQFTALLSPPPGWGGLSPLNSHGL
Summed up: as §1

In the next assay the target is OR4A15 (Homo sapiens) (UniProt Q8NGL6). In short, it runs like this:
as §1

The target of a further assay is T9, OR4A16 (Homo sapiens) (UniProt Q8NH70).
T9 sequence (whole entry): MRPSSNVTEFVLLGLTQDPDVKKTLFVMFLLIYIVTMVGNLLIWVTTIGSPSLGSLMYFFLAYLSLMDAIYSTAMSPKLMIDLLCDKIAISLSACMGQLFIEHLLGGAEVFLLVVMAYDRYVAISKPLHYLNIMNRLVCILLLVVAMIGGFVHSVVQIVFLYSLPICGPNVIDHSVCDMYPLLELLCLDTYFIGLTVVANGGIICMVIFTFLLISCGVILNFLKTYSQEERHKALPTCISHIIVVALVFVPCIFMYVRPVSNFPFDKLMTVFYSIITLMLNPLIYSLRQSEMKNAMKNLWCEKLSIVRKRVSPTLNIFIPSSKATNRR
In short, it runs like this:
as §1

In another assay the target is T10, OR4A47 (Homo sapiens) (UniProt Q6IF82).
T10 sequence (whole entry): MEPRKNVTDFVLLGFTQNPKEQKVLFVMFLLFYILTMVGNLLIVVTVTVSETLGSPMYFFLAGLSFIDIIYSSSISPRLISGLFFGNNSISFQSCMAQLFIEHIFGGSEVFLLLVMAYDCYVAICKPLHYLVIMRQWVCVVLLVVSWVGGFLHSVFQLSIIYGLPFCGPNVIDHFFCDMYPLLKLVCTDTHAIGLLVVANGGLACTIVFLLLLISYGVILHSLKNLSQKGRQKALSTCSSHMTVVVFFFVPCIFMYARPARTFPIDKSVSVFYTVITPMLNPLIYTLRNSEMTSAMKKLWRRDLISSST
Summed up:
as §1

The target in a further assay is T11, OR4A5 (Homo sapiens) (UniProt Q8NH83).
T11 sequence (whole entry): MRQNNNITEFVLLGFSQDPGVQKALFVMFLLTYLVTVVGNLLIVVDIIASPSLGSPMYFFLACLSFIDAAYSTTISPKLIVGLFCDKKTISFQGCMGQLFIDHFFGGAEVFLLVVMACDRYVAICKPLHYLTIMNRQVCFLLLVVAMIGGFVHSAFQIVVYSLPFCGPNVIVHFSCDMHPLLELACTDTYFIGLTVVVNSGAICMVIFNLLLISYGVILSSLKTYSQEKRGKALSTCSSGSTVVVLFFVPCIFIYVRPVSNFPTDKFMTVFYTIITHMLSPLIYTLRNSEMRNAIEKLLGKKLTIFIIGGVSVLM
Summed up: as §1

For the next assay, the target named is T12, OR4B1 (Homo sapiens) (UniProt Q8NGF8).
T12 sequence (whole entry): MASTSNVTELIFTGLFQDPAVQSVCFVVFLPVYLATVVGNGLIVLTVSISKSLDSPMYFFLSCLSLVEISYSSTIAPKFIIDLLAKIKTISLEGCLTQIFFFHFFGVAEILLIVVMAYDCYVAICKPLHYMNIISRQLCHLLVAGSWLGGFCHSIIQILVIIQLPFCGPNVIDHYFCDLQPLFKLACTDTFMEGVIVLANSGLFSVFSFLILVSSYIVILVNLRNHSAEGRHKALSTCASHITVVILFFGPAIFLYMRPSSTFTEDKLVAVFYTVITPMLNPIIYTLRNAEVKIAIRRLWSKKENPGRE
Summed up: as §1

A further assay addresses T13, OR4C11 (Homo sapiens) (UniProt Q6IEV9).
T13 sequence (whole entry): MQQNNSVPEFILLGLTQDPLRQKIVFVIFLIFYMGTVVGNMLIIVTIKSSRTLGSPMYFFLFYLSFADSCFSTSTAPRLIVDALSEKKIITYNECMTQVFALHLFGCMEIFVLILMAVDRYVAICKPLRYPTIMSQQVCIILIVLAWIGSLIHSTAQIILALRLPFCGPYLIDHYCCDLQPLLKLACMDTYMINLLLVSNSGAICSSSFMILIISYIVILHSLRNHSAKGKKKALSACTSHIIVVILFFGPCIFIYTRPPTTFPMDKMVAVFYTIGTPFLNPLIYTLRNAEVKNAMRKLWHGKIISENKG
Summed up: as §1

The target in the next assay is OR4C12 (Homo sapiens) (UniProt Q96R67). In short, it runs like this: as §1
OR4C12 (Homo sapiens), sequence (Q96R67 whole entry): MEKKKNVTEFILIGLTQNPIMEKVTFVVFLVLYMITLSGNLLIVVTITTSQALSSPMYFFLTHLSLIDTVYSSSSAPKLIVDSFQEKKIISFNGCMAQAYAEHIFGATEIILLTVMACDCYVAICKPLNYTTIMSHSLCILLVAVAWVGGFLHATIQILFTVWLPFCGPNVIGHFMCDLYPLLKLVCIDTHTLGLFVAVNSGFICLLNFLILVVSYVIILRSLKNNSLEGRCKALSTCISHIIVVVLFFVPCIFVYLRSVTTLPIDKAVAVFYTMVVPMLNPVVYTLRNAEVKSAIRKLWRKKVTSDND

Molecules are shown by their SMILES.

OR4A15 (Homo sapiens), sequence (Q8NGL6 whole entry): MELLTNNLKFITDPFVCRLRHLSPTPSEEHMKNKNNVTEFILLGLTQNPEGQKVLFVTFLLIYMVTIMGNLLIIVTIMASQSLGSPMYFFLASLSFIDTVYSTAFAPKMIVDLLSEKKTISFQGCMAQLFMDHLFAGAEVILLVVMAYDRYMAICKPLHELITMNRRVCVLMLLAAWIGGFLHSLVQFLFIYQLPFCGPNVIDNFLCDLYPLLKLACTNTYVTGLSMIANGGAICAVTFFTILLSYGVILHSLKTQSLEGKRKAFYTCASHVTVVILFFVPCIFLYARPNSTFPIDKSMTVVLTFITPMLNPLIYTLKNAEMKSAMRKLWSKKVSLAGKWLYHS

As for `CCCCC(S)C(C)CO` (stereo not given), the “odorant receptor agonist call” value in the assay with OR2W3 (Homo sapiens), in the assay with OR2W5P (Homo sapiens), in the assay with OR2Y1 (Homo sapiens), in the assay with OR2Z1 (Homo sapiens), with OR3A1 (Homo sapiens) and in the assay with OR3A2 (Homo sapiens) was “inactive” each time. Moreover, the “odorant receptor agonist call” value with OR3A3 (Homo sapiens), in the assay with OR3A4P (Homo sapiens), in the assay with OR4A15 (Homo sapiens), with OR4A16 (Homo sapiens), with OR4A47 (Homo sapiens) and with OR4A5 (Homo sapiens) was “inactive” each time. Moreover, the “odorant receptor agonist call” value with OR4B1 (Homo sapiens), in the assay with OR4C11 (Homo sapiens) and with OR4C12 (Homo sapiens) was “inactive” each time.
For the molecule `CCC(O)c1ccccc1` (stereo not given), the “odorant receptor agonist call” value in the assay with OR3A1 (Homo sapiens) was “inactive”.
Take `COc1ccc(CC(C)C=O)cc1` (stereo not given): in the assay with OR3A1 (Homo sapiens), the “odorant receptor agonist call” value was “active”.
Still for that read-out and setting: the result for `CC(=O)CCc1ccc(O)cc1` reads “inactive”; that for `Cc1ccc(CC(C)C=O)cc1` (stereo not given), “active”.
Consider `CC(CO)CS` (stereo not given), for which the “odorant receptor agonist call” value with OR2W3 (Homo sapiens), in the assay with OR2W5P (Homo sapiens), with OR2Y1 (Homo sapiens), with OR2Z1 (Homo sapiens), with OR3A1 (Homo sapiens) and with OR3A2 (Homo sapiens) was “inactive” in each case. The “odorant receptor agonist call” value with OR3A3 (Homo sapiens), in the assay with OR3A4P (Homo sapiens), in the assay with OR4A15 (Homo sapiens), with OR4A16 (Homo sapiens), with OR4A47 (Homo sapiens) and with OR4A5 (Homo sapiens) was “inactive” in each case. The “odorant receptor agonist call” value with OR4B1 (Homo sapiens), in the assay with OR4C11 (Homo sapiens) and with OR4C12 (Homo sapiens) was “inactive” throughout.
With `CCCCCC(=O)C(C)C(C)=O` (stereo not given), the “odorant receptor agonist call” value in the assay with OR2W3 (Homo sapiens), with OR2W5P (Homo sapiens), in the assay with OR2Y1 (Homo sapiens), with OR2Z1 (Homo sapiens), with OR3A1 (Homo sapiens) and in the assay with OR3A2 (Homo sapiens) was “inactive” throughout. The “odorant receptor agonist call” value with OR3A3 (Homo sapiens), with OR3A4P (Homo sapiens), with OR4A15 (Homo sapiens), with OR4A16 (Homo sapiens), in the assay with OR4A47 (Homo sapiens) and with OR4A5 (Homo sapiens) was “inactive” in each case. For the same molecule, the “odorant receptor agonist call” value in the assay with OR4B1 (Homo sapiens), with OR4C11 (Homo sapiens) and with OR4C12 (Homo sapiens) was “inactive” in each case.
For `CCC(=O)O`, the “odorant receptor agonist call” value in the assay with OR2W3 (Homo sapiens) was “inactive”.
For `CCC(S)C(C)CO` (stereo not given), the “odorant receptor agonist call” value with OR2W3 (Homo sapiens), with OR2W5P (Homo sapiens), in the assay with OR2Y1 (Homo sapiens), with OR2Z1 (Homo sapiens), with OR3A1 (Homo sapiens) and in the assay with OR3A2 (Homo sapiens) was “inactive” throughout. Further, the “odorant receptor agonist call” value with OR3A3 (Homo sapiens), with OR3A4P (Homo sapiens), in the assay with OR4A15 (Homo sapiens), with OR4A16 (Homo sapiens), with OR4A47 (Homo sapiens) and in the assay with OR4A5 (Homo sapiens) was “inactive” each time. Moreover, the “odorant receptor agonist call” value with OR4B1 (Homo sapiens), with OR4C11 (Homo sapiens) and with OR4C12 (Homo sapiens) was “inactive” in each case.
